Experimental data pooled from the literature.
Each line is one published result; the experiments were not run side by side.
Observed: metabolic stability
Medium: liver microsomes

SMILES	host	concentration	pH	microsomal CLint [µL/min/mg]
O=C(Nc1ccnc(C(F)(F)F)c1)Nc1cccc2c1OC(F)(F)O2	mouse	–	–	92
c1ccc(CCNc2nc(-c3ccccn3)nc3ccccc23)nc1	mouse	–	–	336
CS(=O)(=O)c1ccc(-c2cnc(N)c(-c3ccc(C(F)(F)F)nc3)c2)cc1	male CD-1 mouse	1 µM	–	< 11.6
N#CC1CCN(c2nc(-c3ccccn3)nc3ccccc23)CC1	mouse	–	–	105
Cc1cc(Nc2ccc(S(F)(F)(F)(F)F)cc2)n2ccnc2n1	mouse	–	–	30
O=C(C1CCCCC1)N1CC(=O)N2CCc3ccccc3[C@@H]2C1	mouse	0.1 µM	pH 7.4	> 1000
Oc1ccc(-c2nc(N3CCC(c4ccccn4)C3)c3ccccc3n2)cc1 (stereo not shown)	mouse	–	–	388
CCOC(=O)c1c(-c2cccc(Oc3ccccc3)c2)[nH]c2cc(OC)c(F)cc2c1=O	female CD-1 mouse	19.8 µM	pH 7.4	> 15
CCC(F)(F)c1nc2nc(C)cc(Nc3ccc(C(F)(F)F)cc3)n2n1	mouse	1 µM	pH 7.4	< 10
c1ccc(-c2nc(NCc3cccnc3)c3ccccc3n2)nc1	mouse	–	–	64
Cc1cc(Nc2ccc(C(F)(F)F)cc2)n2nc(C(F)(F)F)nc2n1	mouse	1 µM	pH 7.4	< 10
CCOC(=O)c1c(-c2cccc(Cl)c2)[nH]c2cc(OC)c(F)cc2c1=O	female CD-1 mouse	19.8 µM	pH 7.4	< 4
N#CC1CCCN(c2nc(-c3ccccn3)nc3ccccc23)C1 (stereo not shown)	mouse	–	–	93
CCOC(=O)c1c(-c2cccc(Oc3ccccc3)c2)[nH]c2cc(OC)ccc2c1=O	female CD-1 mouse	19.8 µM	pH 7.4	> 15
Cc1cc(Nc2ccc(C(F)(F)F)cc2)n2nc(C(C)(F)F)nc2n1	mouse	1 µM	pH 7.4	< 10
c1ccc(CN2CCN(c3nc(-c4ccccn4)nc4ccccc34)CC2)cc1	mouse	–	–	393
CCOC(=O)C1=C(C)N/C(=C/c2cc(C)n(Cc3ccc(C(F)(F)F)cc3)c2C)C1=O	mouse	1 µM	–	103
CCCOc1cccc(-c2[nH]c3cc(OC)ccc3c(=O)c2C(=O)OCC)c1	female CD-1 mouse	19.8 µM	pH 7.4	> 15
Cc1cc(NC(=O)Nc2ccc3c(c2)OC(F)(F)O3)cc(C(F)(F)F)n1	mouse	–	–	36
